13 compounds from ChEMBL document CHEMBL1139591, “Synthesis and antibacterial activity of dihydro-1,2-oxazine and 2-pyrazoline oxazolidinones: novel analogs of linezolid” (2005) can be followed below.

Values after ≈ are worked out from the molar mass of the structure shown.

Common to all, as to type: functional
The test system of test [1] is Staphylococcus aureus. As to the kind of experiment: Minimum inhibitory concentration against heterogeneously methicillin-resistant Staphylococcus aureus A27218. The method in brief:
(§1)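 Broth microdilution per NCCLS guidance in Mueller-Hinton medium. Final inoculum about 5×10^5 cfu/mL. Plates incubated at 35 °C for 18 h in ambient air. MIC taken as the lowest drug concentration that prevented visible growth.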

For test [2], the system named is Staphylococcus aureus. Nature of the test: Minimum inhibitory concentration against Staphylococcus aureus A15090. The essentials: as §1
In test [3] the test system is Streptococcus pneumoniae. Nature of the test: Minimum inhibitory concentration against Streptococcus pneumoniae A9585. The essentials: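 Broth microdilution following NCCLS recommendations, using Todd Hewitt broth for streptococci; final inoculum approx. 5×10^5 cfu/mL; incubation 35 °C for 18 h in 5% CO₂. MIC read as the lowest drug concentration preventing growth, µg/mL.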

Test [4] concerns Enterococcus faecalis. As to the kind of experiment: Minimum inhibitory concentration against Enterococcus faecalis A20688. The essentials:
(§2)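 Broth microdilution per NCCLS guidance in Mueller-Hinton medium; final inoculum about 5×10^5 cfu/mL; plates incubated 18 h at 35 °C in ambient air. MIC taken as the lowest drug concentration preventing visible growth, in µg/mL.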

Test [5] concerns Staphylococcus aureus. Nature of the test: Minimum inhibitory concentration against homogeneously methicillin-resistant Staphylococcus aureus A27223. The essentials:
as §1

Test [6] concerns Enterococcus faecium. As to the kind of experiment: Minimum inhibitory concentration against Enterococcus faecium A24885. The method in brief:
as §2

Test [7] has as its system Staphylococcus aureus. Nature of the test: Minimum inhibitory concentration against heterogeneously methicillin-resistant Staphylococcus aureus A27218 in the presence of 50% calf serum. The essentials:
(§3)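 Broth microdilution per NCCLS guidance in Mueller-Hinton medium supplemented with 50% calf serum. Final inoculum about 5×10^5 cfu/mL. Incubated at 35 °C for 18 h in ambient air. MIC read as the lowest drug concentration that prevented visible growth.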

The test system of test [8] is Staphylococcus aureus. Nature of the test: Minimum inhibitory concentration against Staphylococcus aureus A15090 in the presence of 50% calf serum. The essentials: as §3
Test [9] has as its system Staphylococcus aureus. As to the kind of experiment: Minimum inhibitory concentration against homogeneously methicillin-resistant Staphylococcus aureus A27223 in the presence of 50% calf serum. The essentials:
as §3

Take `CC(=O)NC[C@H]1CN(c2ccc(N3CCCCN3C(C)=O)c(F)c2)C(=O)O1`: the MIC in test [1] is 32 µg/mL (≈ 84.6 µM); in test [2], 32 µg/mL (≈ 84.6 µM); in test [3], 4 µg/mL (≈ 10.6 µM); in [4] it was 32 µg/mL (≈ 84.6 µM); in test [5] it was 16 µg/mL (≈ 42.3 µM); in [6], 32 µg/mL (≈ 84.6 µM).

For `CC(=O)NC[C@H]1CN(c2ccc(N3CC(C)=C(C)CO3)cc2)C(=O)O1`, the MIC was found to be 8 µg/mL (≈ 23.2 µM) in test [1]; 4 µg/mL (≈ 11.6 µM) in test [2]; 8 µg/mL (≈ 23.2 µM) in test [3]; 16 µg/mL (≈ 46.3 µM) in test [4]; 4 µg/mL (≈ 11.6 µM) in [5]; 8 µg/mL (≈ 23.2 µM) in test [6].

As to `CC(=O)NC[C@H]1CN(c2ccc(NO)cc2)C(=O)O1`, the MIC came to 4 µg/mL (≈ 15.1 µM) in test [1]; 0.5 µg/mL (≈ 1.88 µM) in test [2]; 4 µg/mL (≈ 15.1 µM) in test [3]; 8 µg/mL (≈ 30.2 µM) in test [4]; 2 µg/mL (≈ 7.54 µM) in test [5]; 4 µg/mL (≈ 15.1 µM) in [6].

For the compound `CC(=O)NC[C@H]1CN(c2ccc([N+](=O)[O-])c(F)c2)C(=O)O1`, the MIC in [1] was 128 µg/mL (≈ 431 µM); in test [2], greater than 128 µg/mL; in test [3], 64 µg/mL (≈ 215 µM); in [4], greater than 128 µg/mL; in [5], 128 µg/mL (≈ 431 µM); in [6] it was greater than 128 µg/mL.

With `CC(=O)NC[C@H]1CN(c2ccc(N3CCC=N3)c(F)c2)C(=O)O1`, the MIC in test [1] was found to be 1 µg/mL (≈ 3.12 µM); in [7] it was 1 µg/mL; in [8], 1 µg/mL; in [2] it was 1 µg/mL (≈ 3.12 µM); in test [3], 1 µg/mL (≈ 3.12 µM); in [4] it was 2 µg/mL (≈ 6.24 µM). Moreover, the minimum inhibitory concentration (MIC) in [9] came out at 1 µg/mL; in [5], 1 µg/mL (≈ 3.12 µM); in test [6], 4 µg/mL (≈ 12.5 µM).

In the case of `CC(=O)NC[C@H]1CN(c2ccc(N)cc2)C(=O)O1`, the MIC in [1] stood at 128 µg/mL (≈ 513 µM); in [2], 16 µg/mL (≈ 64.2 µM); in test [3], 16 µg/mL (≈ 64.2 µM); in [4], 128 µg/mL (≈ 513 µM); in test [5], 64 µg/mL (≈ 257 µM); in test [6], 128 µg/mL (≈ 513 µM).

Turning to `CC(=O)NC[C@H]1CN(c2ccc(N3OC4C=CC3CC4)cc2)C(=O)O1` (stereo not given in full), the minimum inhibitory concentration (MIC) in test [1] worked out at 8 µg/mL (≈ 23.3 µM); in test [2], 16 µg/mL (≈ 46.6 µM); in test [3], 16 µg/mL (≈ 46.6 µM); in [4], 32 µg/mL (≈ 93.2 µM); in [5] it was 4 µg/mL (≈ 11.6 µM); in test [6] it was 16 µg/mL (≈ 46.6 µM).

`CC(=O)NC[C@H]1CN(c2ccc(N3CC=CCO3)cc2)C(=O)O1`: the MIC in [1] was 2 µg/mL (≈ 6.3 µM); in [7] it was 2 µg/mL; in [8], 1 µg/mL; in test [2] it was 1 µg/mL (≈ 3.15 µM); in [3], 2 µg/mL (≈ 6.3 µM); in test [4], 4 µg/mL (≈ 12.6 µM). The minimum inhibitory concentration (MIC) in [9] stood at 1 µg/mL; in [5], 1 µg/mL (≈ 3.15 µM); in test [6], 2 µg/mL (≈ 6.3 µM).

For the compound `CC(=O)NC[C@H]1CN(c2ccc(N=O)cc2)C(=O)O1`, the MIC in test [1] was determined as 2 µg/mL (≈ 7.6 µM); in test [2] it was 2 µg/mL (≈ 7.6 µM); in [3], 1 µg/mL (≈ 3.8 µM); in [4], 4 µg/mL (≈ 15.2 µM); in [5], 1 µg/mL (≈ 3.8 µM); in [6] it was 2 µg/mL (≈ 7.6 µM).

Turning to `CC(=O)NC[C@H]1CN(c2ccc(N3CCCN3C(C)=O)c(F)c2)C(=O)O1`, the minimum inhibitory concentration (MIC) in test [1] was 32 µg/mL (≈ 87.8 µM); in test [2], 32 µg/mL (≈ 87.8 µM); in test [3], 0.5 µg/mL (≈ 1.37 µM); in test [4], 32 µg/mL (≈ 87.8 µM); in test [5] it was 16 µg/mL (≈ 43.9 µM); in test [6] it was 32 µg/mL (≈ 87.8 µM).

`CC(=O)NC[C@H]1CN(c2ccc([N+](=O)[O-])cc2)C(=O)O1`: the MIC was found to be 2 µg/mL (≈ 7.16 µM) in test [1]; 0.5 µg/mL (≈ 1.79 µM) in test [2]; 2 µg/mL (≈ 7.16 µM) in [3]; 4 µg/mL (≈ 14.3 µM) in [4]; 1 µg/mL (≈ 3.58 µM) in test [5]; 4 µg/mL (≈ 14.3 µM) in test [6].

Consider `CC(=O)NC[C@H]1CN(c2ccc(N3CCN(C(=O)CO)CC3)c(F)c2)C(=O)O1` [EPEREZOLID], for which the MIC in test [1] was determined as 1 µg/mL (≈ 2.54 µM); in [2] it was 1 µg/mL (≈ 2.54 µM); in test [3] it was 0.5 µg/mL (≈ 1.27 µM); in [4] it was 2 µg/mL (≈ 5.07 µM); in test [5], 1 µg/mL (≈ 2.54 µM); in test [6], 2 µg/mL (≈ 5.07 µM).

`CC(=O)NC[C@H]1CN(c2ccc(N3CCOCC3)c(F)c2)C(=O)O1` [LINEZOLID]: the MIC in test [2] is 1 µg/mL (≈ 2.96 µM); in [6], 2 µg/mL (≈ 5.93 µM).

The term MIC denotes the least concentration at which growth counts as inhibited.
